Assay results reported in ChEMBL document CHEMBL1137858, “Formation of squaric acid amides of anthracycline antibiotics. Synthesis and cytotoxic properties” (Bioorg Med Chem Lett, 2004).
In brackets after ≈: the same amount, converted by molar mass.

How the values were obtained:
[1] = test system: MCF7; test: Percent control of human mammary adenocarcinoma MCF-7 cell line proliferation at 3 ng/mL; assay type: functional
In short: (§1)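 MCF-7 human mammary adenocarcinoma cells (5 · 10^3) seeded in 24-well plates in RPMI-1640 with 10% fetal calf serum, penicillin (50 unit/mL) and streptomycin, 37 C, 5% CO2. Compounds added 3 h after plating. After 24 h exposure, medium replaced and cultures incubated a further 72 h. Cell population measured by MTT absorbance. IC50 values calculated from the data.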

[2] = test system: MCF7; test: Percent control of human mammary adenocarcinoma MCF-7 cell line proliferation at 30 ng/mL; assay type: functional; in short: as §1
[3] = test system: MCF7; test: Percent control of human mammary adenocarcinoma MCF-7 cell line proliferation at 300 ng/mL; assay type: functional; in short: as §1
[4] = test system: MCF7; test: Concentration required to inhibit proliferation of human mammary adenocarcinoma MCF-7 cell line was determined using MTT assay; assay type: functional, cell-based; in short: as §1
[5] = test system: MCF7; test: Percent control of human mammary adenocarcinoma MCF-7 cell line proliferation at 0.3 ng/mL; assay type: functional; in short: as §1

| Structure (SMILES) | Control [1] | Control [2] | Control [3] | IC50 [4] | Control [5] |
| --- | --- | --- | --- | --- | --- |
| COc1c(NC2CC(O[C@H]3C[C@](O)(C(C)=O)Cc4c(O)c5c(c(O)c43)C(=O)c3c(O)cccc3C5=O)OC(C)C2O)c(=O)c1=O (stereo partly drawn) | 89.7% | 81% | 46.3% | 0.299 µg/mL (≈ 0.48 µM) | – |
| COc1cccc2c1C(=O)c1c(O)c3c(c(O)c1C2=O)C[C@@](O)(C(=O)CO)C[C@@H]3OC1CC(/N=c2/c(O)c(O)/c2=N\CCCCCC/N=c2\c(O)c(O)\c2=N\C2CC(O[C@H]3C[C@](O)(C(=O)CO)Cc4c(O)c5c(c(O)c43)C(=O)c3c(OC)cccc3C5=O)OC(C)C2O)C(O)C(C)O1 (stereo partly drawn) | 87% | 86.1% | 82.4% | > 0.3 µg/mL | – |
| COc1cccc2c1C(=O)c1c(O)c3c(c(O)c1C2=O)C[C@@](O)(C(=O)CO)C[C@@H]3OC1CC(/N=c2/c(O)c(O)/c2=N/C2CC(O[C@@H]3C[C@@](O)(C(=O)CO)Cc4c(O)c5c(c(O)c43)C(=O)c3c(OC)cccc3C5=O)OC(C)C2O)C(O)C(C)O1 (stereo partly drawn) | 88% | 84.5% | 68.4% | > 0.3 µg/mL | – |
| COc1cccc2c1C(=O)c1c(O)c3c(c(O)c1C2=O)C[C@@](O)(C(=O)CO)C[C@@H]3O[C@H]1C[C@H](N)[C@H](O)[C@H](C)O1.Cl [DOXORUBICIN HYDROCHLORIDE] | 41% | 35.3% | 14.9% | – | 74.7% |
| CC(=O)[C@]1(O)Cc2c(O)c3c(c(O)c2[C@@H](OC2CC(N)C(O)C(C)O2)C1)C(=O)c1c(O)cccc1C3=O.Cl (stereo partly drawn) | 93.2% | 77% | 9.1% | 0.0483 µg/mL | 107% |
| COc1cccc2c1C(=O)c1c(O)c3c(c(O)c1C2=O)C[C@@](O)(C(C)=O)C[C@@H]3OC1CC(/N=c2/c(O)c(O)/c2=N\CCCCCC/N=c2\c(O)c(O)\c2=N\C2CC(O[C@H]3C[C@](O)(C(C)=O)Cc4c(O)c5c(c(O)c43)C(=O)c3c(OC)cccc3C5=O)OC(C)C2O)C(O)C(C)O1 (stereo partly drawn) | 104% | 50% | 32% | 0.087 µg/mL (≈ 0.0655 µM) | – |
| COc1cccc2c1C(=O)c1c(O)c3c(c(O)c1C2=O)C[C@@](O)(C(C)=O)C[C@@H]3OC1CC(/N=c2/c(O)c(O)/c2=N/C2CC(O[C@@H]3C[C@@](O)(C(C)=O)Cc4c(O)c5c(c(O)c43)C(=O)c3c(OC)cccc3C5=O)OC(C)C2O)C(O)C(C)O1 (stereo partly drawn) | 72.7% | 60.7% | 42% | 0.109 µg/mL (≈ 0.0958 µM) | – |
| COc1cccc2c1C(=O)c1c(O)c3c(c(O)c1C2=O)C[C@@](O)(C(C)=O)C[C@@H]3OC1CC(Nc2c(OC)c(=O)c2=O)C(O)C(C)O1 (stereo in doubt; 5) | 85% | 74.7% | 77.8% | > 0.3 µg/mL | – |
